Source: PubChem (several laboratories)
Only some compounds are listed: those with a hit (about 2.4% of all), similar ones and a draw of the others.
Dynein transport – blocks dynein driven cargo transport along microtubules | z-score, hits read low | 3617.4 mouse cells, GR-EGFP nuclear translocation imaging; test concentration mostly 20 µM; stimulated with dexamethasone, 1 µM; active compounds read low | hit rate 0.47% among 220,000;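 active = plate z-score of nuclear minus cytoplasmic receptor signal below a set negative limit, without overly bright fluorescence or cell loss, cut at about -3.5 in these data, passing the limit was not always enough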;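 also: z-score of nuclear minus cytoplasmic ring GR-EGFP intensity difference per well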
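Buffer or medium – tet-free medium with charcoal-stripped serum · Signal – automated 10x imaging of fixed Hoechst-stained cells · Also added – dexamethasone agonist, 1.0 µM final, for 30 min · Incubation – induction 48 h, compound 1 h, agonist 30 min · Read-out – GR-EGFP nuclear translocation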
zVAD death inh – blocks zVAD induced death of L929 cells | L929 zVAD necroptosis rescue, ATP luminescence, 24 h; with zVAD 60 µM | viability rescue, % at 10 µM | hit rate 0.38% among 220,000 | AID 1377;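 active = activation, scaled between plate controls, above about 75%, limit read from the data; inactive = activation under that limit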;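 also: 0% = zVAD with DMSO and 100% = DMSO alone without zVAD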
Hck-Nef inh – blocks Nef-activated human Hck kinase. hit rate 0.68% among 220,000. inhibition, % at 20 µM. Recombinant Hck-YEEI plus Nef, Z-Lyte FRET kinase assay. P08631. AID 463187;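 active = Hck-Nef kinase inhibition above about 50%, limit read from the data; inactive = inhibition below that limit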;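 also: 0% = DMSO with Hck plus Nef and 100% = Hck alone without Nef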
TNF death inh – inhibitors of TNF-alpha induced necroptosis in Jurkat FADD-/- cells. Jurkat FADD-/- TNF necroptosis rescue, ATP luminescence, 24 h; 0 = TNF only, 100 = no-TNF cells. activation (protection from cell death), % at 10 µM. hit rate 0.068% among 220,000;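 active = activation, meaning protection from cell death, of at least 50% relative to plate controls; inactive = activation below 50%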;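 also: necroptosis triggered by 40 ng/mL TNF-alpha added together with compound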
Autophagy mod – alters autophagy in cells; MEF GFP-LC3 puncta imaging; test concentration mostly 10 µM; calls only at 10 µM (by protocol); hit rate 0.98% among 190,000; AID 463193;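 active = percentage of spot-positive cells more than 3 SD above its plate mean, without a fluorescence outlier flag or 80% toxicity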;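 also: spot-positive cell cutoff set from DMSO-treated cells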
MDM2 E3 inh – blocks human Mdm2 ubiquitin ligase activity | cell-based MDM2 ubiquitination luciferase reporter, 2 h; 0 = plate control, 100 = twice control, blank-subtracted | hit rate 0.11% among 210,000 | signal enhancement, % at 5 µM;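 active = signal enhancement of 30% or more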;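 also: luminescence tracks abundance of the self-degrading MDM2-luciferase fusion protein; higher signal means inhibition of MDM2 E3 ligase activity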
Target sequence (Q00987 whole entry, looked up, the tested form may be a part): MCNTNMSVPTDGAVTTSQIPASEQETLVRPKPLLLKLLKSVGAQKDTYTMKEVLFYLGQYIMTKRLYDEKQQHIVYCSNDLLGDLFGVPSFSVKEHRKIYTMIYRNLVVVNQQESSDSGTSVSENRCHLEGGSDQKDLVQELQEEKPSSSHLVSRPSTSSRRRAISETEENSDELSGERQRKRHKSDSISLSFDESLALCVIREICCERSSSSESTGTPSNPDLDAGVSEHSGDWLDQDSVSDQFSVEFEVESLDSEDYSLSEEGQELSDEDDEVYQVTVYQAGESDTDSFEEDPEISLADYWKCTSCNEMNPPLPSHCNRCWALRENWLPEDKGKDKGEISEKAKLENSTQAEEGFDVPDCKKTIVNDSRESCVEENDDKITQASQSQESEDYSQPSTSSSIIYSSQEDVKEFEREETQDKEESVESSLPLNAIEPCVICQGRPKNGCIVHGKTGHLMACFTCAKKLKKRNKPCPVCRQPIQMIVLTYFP
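Assay system: stable mammalian line carrying autodegrading MDM2–luciferase fusion reporter; amount: 2000 cells seeded into each well; buffer or medium: DMEM; benchmarks: plate control and blank wells; signal: luciferase luminescence; timing: 2 h compound exposure at 37 °C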
* marks the source's active call; other numbers are inactive results; i = inactive; x = no result given; + = active, no number.

SMILES | Dynein transport | zVAD death inh | Hck-Nef inh | TNF death inh | Autophagy mod | MDM2 E3 inh
CC(=O)c1cn(Cc2ccccc2)c(=O)n(Cc2ccc(F)cc2)c1=O | 0.37 | 0 | -8 | -1 | i | -12
Cc1cc(C)c2c(=O)n(CC(=O)Nc3ccc(Br)c(C)c3)sc2n1 | -0.83 | -1 | -140 | -16 | x | -13
CCc1ccc(/C(C)=N\Nc2ccc([N+](=O)[O-])cc2)cc1 | -0.25 | 1 | 0 | -1 | + | -1
CC(=O)Nc1ccc(S(=O)(=O)N(C)CC(=O)OCC(=O)N2CCc3ccccc32)cc1 | -0.54 | 1 | 10 | 2 | i | 47*
Cc1cc2ccccn2c1C(=O)c1ccc([N+](=O)[O-])o1 | 0.27 | 13 | 15 | -2 | + | -8
COC(=O)C1=C(Nc2ccc(C)cc2)C=C(C)C(C(=O)OC)C1c1ccc(OC)cc1 (configuration not stated) | 0.14 | -1 | 6 | -2 | + | -14
C(=N\NC1=Nc2cccc3cccc1c23)/c1ccccn1 | -1.5 | 1 | 29 | -4 | i | -18
S=C(NCCCN1CCOCC1)NCCCN1CCOCC1 | 0.31 | 0 | 11 | 0 | i | -6
COc1ccc(C2C(C(=O)Nc3ccccc3OC)=C(C)Nc3ncnn32)cc1 (configuration not stated) | -0.49 | 0 | 5 | 1 | + | -13
COc1ccc(-c2ccc3c(N)c(C(=O)c4cccc(OC)c4)sc3n2)cc1 | -0.49 | 0 | 10 | -3 | + | -6
CCOc1ccc(C2C(C(=O)OC)=CN(CCOC)C=C2C(=O)OC)cc1 | 1.4 | -1 | 58* | 0 | i | -10
CC1CC(C)CN(C(=O)C2CCCN(S(=O)(=O)c3cnc[nH]3)C2)C1 (configuration not stated) | 0.0027 | 0 | 1 | 2 | x | -5
COc1ccccc1NC(=O)/C(C#N)=C/C=C/c1ccco1 | -1.1 | -1 | 10 | -13 | + | -9
Cc1cccn2c(=O)c3cc(C(=O)NCCc4ccccc4)c(=N)n(CCCn4ccnc4)c3nc12 | 0.11 | -1 | 61* | -8 | i | -13
Cc1nnc(SCC(=O)NC(=O)Nc2ccc3c(c2)OCCO3)s1 | 0.49 | 2 | -63 | 0 | + | -7
COc1ccccc1NC(=O)CSC(N)=O | 1.3 | -1 | -24 | -1 | i | -7
O=C(N/N=C\c1ccc(-c2ccc([N+](=O)[O-])cc2)o1)c1ccc2c(c1)OCO2 | -0.36 | 1 | 2 | 2 | + | -3
O=C(N/N=C/c1cccs1)c1n[nH]c2c1CCC2 | -0.6 | 44 | 2 | -6 | i | -42
O=C(Cn1cnc2c(nnn2Cc2ccccc2F)c1=O)NCC1CCCO1 (configuration not stated) | -0.98 | 0 | 6 | -1 | + | 4
Cc1cc(C)n(-c2nc3ccccc3nc2Nc2ccc3c(c2)OCO3)n1 | 0.52 | 1 | -6 | 0 | i | -13
CCN(CC)c1ccc(C(=O)OCc2cc(=O)oc3cc(O)ccc23)cc1 | 3.8 | 0 | 18 | -2 | i | -36
CN(C)c1cccc(/C=C(\C#N)c2ccccc2)c1 | -0.8 | -1 | -9 | -9 | x | -26
O=[N+]([O-])c1cccc(-c2nc(-c3cccs3)c(-c3cccs3)[nH]2)c1 | -0.24 | 1 | 0 | -9 | i | 5
Cc1ccc(C(=O)O)cc1NC(=S)NC(=O)c1ccc(-c2ccc(Cl)cc2)o1 | 0.036 | 0 | 56* | -2 | x | -7
Cc1cccc(Sc2ccc([N+](=O)[O-])cc2[N+](=O)[O-])n1 | -0.1 | 2 | 7 | 5 | i | -6
SMILES | Dynein transport | zVAD death inh | Hck-Nef inh | TNF death inh | Autophagy mod | MDM2 E3 inh
COC(=O)c1sc(S(=O)(=O)N2CCC(C(=O)O)CC2)c(C(=O)OC)c1C | 0.58 | 83* | 12 | 0 | i | -1
COCCn1c(-c2ccc(Cl)cc2Cl)nc2c(c(=O)c3ccccc3n2C)c1=O | 0.86 | 0 | 2 | -14 | + | -18
O=c1c2cccnc2[nH]c(=S)n1CCCN1CCN(c2ccccc2F)CC1 | 3.6 | -1 | 0 | -3 | + | -10
Cc1ccccc1NC(=O)/C=C/c1ccc([N+](=O)[O-])s1 | 1.9 | 71 | 1 | -13 | + | 20
COCCNC(=O)/C(C#N)=c1\s/c(=C\c2ccccc2OC(F)F)c(=O)n1Cc1ccccc1 | -0.33 | 0 | -51 | 0 | + | 4
O=c1c2ccc([N+](=O)[O-])c3cccc(c32)c2nc3ccccc3n12 | -0.017 | 0 | 0 | -16 | + | -15
O=C(O)c1ccc(Nc2nc(-c3ccccc3)cs2)cc1 | -0.99 | 50 | 28 | 1 | i | -35
COc1ccc(-c2cc(C(F)(F)F)n3nc(C(=O)NCc4ccco4)cc3n2)cc1 | -0.91 | 1 | 0 | -1 | + | -8
Cc1nc2sc(C(c3ccc(C(C)C)cc3)N3CCN(CCO)CC3)c(O)n2n1 (configuration not stated) | 1.5 | -1 | -8 | 1 | i | -5
Cc1ccc(-n2c(C)cc(C=C3C(=O)CC(C)(C)CC3=O)c2C)cc1 | 0.61 | 0 | 3 | 0 | i | 57*
N#Cc1ccccc1Cn1cc(/C=N/Nc2ccc([N+](=O)[O-])cn2)c2ccccc21 | -3.1 | 70 | 3 | -6 | i | -15
O=c1c(Br)c(Br)cnn1-c1ccccc1 | -5.8* | -3 | 1 | -15 | i | -5
COc1cc(Cl)cc(/C=N/NC(N)=O)c1O | 0.38 | 0 | 0 | -1 | i | -8
COc1ccc(C(=O)NC(=O)COC(=O)c2ccc3ncsc3c2)cc1 | 0.0022 | 1 | 3 | 1 | i | -3
COC(=O)C1=C(NC(=O)c2cccs2)CCS1 | -0.11 | 0 | 7 | 0 | i | -15
CCc1ccc2c(c1)cc(CN(C(=S)Nc1ccccc1)C1CC1)c1nnnn12 | x | 0 | 1 | -4 | + | -27
O=C(O)CC(NNC(=O)c1ccccc1)C(=O)Nc1cccc([N+](=O)[O-])c1 (configuration not stated) | -0.32 | 0 | 35 | 0 | x | -14
